This is a sample that favours compounds with a hit; in the whole collection about 2.1% have one here.
Cardiac RTF inh – cardiac RTF calcium desensitization; P19429+P45379; IANBD-labeled cardiac RTF, Ca2+ fluorescence; inhibition, % at 7.15 µM; 0.12% of 340,000 active;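 active = inhibition above the mean inhibition of all tested compounds plus 3 SD, cut at about 17% in these data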;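 note: assay run at fixed EC70 calcium of 1.6 mM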
SUMO Mot1 rescue – blocks SUMOylation pathway, rescuing yeast Mot1-301 growth | growth rescue, % at 18.8 µM | AID 2716 | 1% of 320,000 active | S. cerevisiae Mot1-301 growth rescue, ATP luminescence, 38.5C; percent above DMSO median, 100 means doubled;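 active = every valid replicate shows activation above 250% relative to neutral control wells; inactive = the rest, any valid replicate at or below 250%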;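 note: OY570 slx delta 5 strain wells were the positive control but not used for scaling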
Efflux pump inh – blocks antifungal efflux pumps in multiplex yeast assay. S. cerevisiae Candida pump triplex, Nile Red efflux. inhibition, % at 10 µM. 0.44% of 330,000 active. AID 485275;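 active = plate passing quality check with inhibition over a set limit, or well fluorescence over plate mean plus 4 SD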;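 note: Nile Red retained in pooled yeast measured as flow cytometry median fluorescence; 0% = buffer negative control and 100% = Enniatin B positive control; higher means more Nile Red kept so more efflux inhibition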
cardiac RTF act – cardiac RTF calcium sensitization | P19429+P45379 | IANBD-labeled TnC RTF fluorescence at EC20 calcium; 0% EC20 calcium, 100% full calcium | activation, % at 7.2 µM | 0.24% of 340,000 active | AID 493008;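 active = activation above the mean over all tested compounds plus 3 SD, cut at about 30% in these data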;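 note: rise in fluorescence read as greater calcium sensitivity of cardiac thin filaments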
UCH37 inh – inhibitors of human deubiquitinating enzyme UCH37 | purified proteasome/UCH37, Ub-AMC cleavage fluorescence | 0.33% of 330,000 active | Q9Y5K5 | inhibition, % (concentration not given with the values);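 active = mean inhibition over replicate wells above about 20%, limit read from the data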;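 note: 0% = compound-free wells with enzyme and 100% = wells lacking proteasome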
Target sequence (Q9Y5K5 whole entry, looked up): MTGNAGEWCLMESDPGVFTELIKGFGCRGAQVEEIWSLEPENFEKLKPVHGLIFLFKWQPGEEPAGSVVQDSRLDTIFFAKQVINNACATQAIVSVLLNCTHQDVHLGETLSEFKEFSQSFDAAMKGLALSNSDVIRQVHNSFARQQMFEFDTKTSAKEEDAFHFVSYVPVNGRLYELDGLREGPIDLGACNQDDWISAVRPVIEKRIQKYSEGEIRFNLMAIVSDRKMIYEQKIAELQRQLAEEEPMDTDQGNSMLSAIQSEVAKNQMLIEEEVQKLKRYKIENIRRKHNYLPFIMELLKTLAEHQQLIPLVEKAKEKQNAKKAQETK
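assay system = human UCH37 enzyme supplied as purified proteasome complex | amount = proteasome at 0.15 nM in the dispensed enzyme solution | schedule = 30 min compound-proteasome preincubation then 25 min substrate reaction, room temperature | measured by = fluorescence, ex 355 nm, em 460 nm | benchmarks = no-proteasome wells (full inhibition) and compound-free wells (no inhibition)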
ARNT TACC3 PPI – disruptors of human ARNT/TACC3 interaction; AlphaScreen His-ARNT PAS-B/GST-TACC3 binding, luminescence; TACC3 fragment carries E629A point mutation; 0.66% of 390,000 active; inhibition, % at 9.99 µM;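 active = mean inhibition of replicates at least 50% and at least half of replicates each reaching 50%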;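 note: 0% = complete ARNT plus TACC3 wells and 100% = ARNT alone without TACC3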
Cmpd fluor yeast – flagged as fluorescent in efflux inhibitor counter-screen; S. cerevisiae AD/pABC3, compound fluorescence, flow cytometry; AID 588517; 4% of 1,700 active; fluorescence ratio to DMSO, % at 10 µM; shares compounds with Efflux pump inh;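 active = fluorescence ratio to DMSO above its plate's cutoff, the plate mean ratio plus 5 SD, cut at about 210% in these data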;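 note: unstained yeast with no Nile Red so the signal is compound autofluorescence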
Mdr1 pump inh – inhibitors of Candida albicans Mdr1 efflux pump | S. cerevisiae AD/CaMDR1, Nile Red efflux, flow cytometry | inhibition, % at 10 µM | 1% of 1,700 active | shares compounds with Efflux pump inh; in the data active = inhibition above about 26%;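 note: 0% = DMSO vehicle and 100% = reference inhibitor; higher means more Nile Red retained so more efflux inhibition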
CaCdr2 efflux inh – blocks the Candida albicans Cdr2 efflux pump in yeast; shares compounds with Efflux pump inh; S. cerevisiae AD/CaCDR2, Nile Red retention, flow cytometry; Nile Red retention ratio vs DMSO, % at 10 µM; 4% of 1,700 active; AID 588520; in the data active = Nile Red retention ratio vs DMSO above about 190%;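 note: higher ratio means more blocking of Cdr2 efflux of the dye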
CaCdr1 efflux inh – inhibitors of Candida albicans Cdr1 efflux pump. shares compounds with Efflux pump inh. S. cerevisiae AD/CaCDR1, Nile Red efflux, flow cytometry. inhibition, % at 10 µM. 1% of 1,700 active;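 active = inhibition above the screen-wide mean plus twice its standard deviation, cut at about 32% in these data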
* marks the source's active call; other numbers are inactive results.

For CC(=NNC(=O)c1ccc(Cl)c(Cl)c1)c1ccccn1 the results were UCH37 inh 0.7.
For O=C(Nc1ccc(CN2CCOCC2)cc1)c1ccc(Br)o1 the results were Cardiac RTF inh -4.4, SUMO Mot1 rescue -5.0, Efflux pump inh 1.7*, cardiac RTF act -2.9, UCH37 inh 3.0, ARNT TACC3 PPI 8.8, Cmpd fluor yeast 93.3, Mdr1 pump inh -0.1, CaCdr2 efflux inh 108.3 and CaCdr1 efflux inh 0.0.
`Cc1sc2ncnc(N3CCC(C(=O)NNC(=O)COc4ccccc4Cl)CC3)c2c1C` gave Cardiac RTF inh -13.5, SUMO Mot1 rescue -8.8, Efflux pump inh 0.1, cardiac RTF act -13.4, UCH37 inh -1.7 and ARNT TACC3 PPI 4.4.
For O=C(NC(=S)Nc1ccc(Cl)cc1)c1ccccc1 the results were Cardiac RTF inh 0.2, SUMO Mot1 rescue 427.2, Efflux pump inh -0.2, cardiac RTF act -8.2, UCH37 inh 1.7 and ARNT TACC3 PPI -3.9.
Screening O=C(CSc1ccc(Cl)cc1)N1CCN(c2ncc(C(F)(F)F)cc2Cl)CC1 returned Cardiac RTF inh -7.9, SUMO Mot1 rescue 17.4, Efflux pump inh -0.1, cardiac RTF act 2.5, UCH37 inh 1.2 and ARNT TACC3 PPI -21.1.
Screening O=C(c1ccc(Cl)cc1)N1C2C=CC(C2)C1(C(F)(F)F)C(F)(F)F (centres undefined) returned Cardiac RTF inh -28.3, SUMO Mot1 rescue 1.5, Efflux pump inh 15.2*, cardiac RTF act 7.4, UCH37 inh -0.8, ARNT TACC3 PPI -5.7, Cmpd fluor yeast 128.2, Mdr1 pump inh 1.0, CaCdr2 efflux inh 106.0 and CaCdr1 efflux inh 0.0.
Screening COc1cccc(-c2c(C(=O)N/N=C(\C)c3ccc(Cl)s3)nnn2-c2nonc2N)c1 returned Cardiac RTF inh -3.5, SUMO Mot1 rescue 7.0, Efflux pump inh 4.6*, cardiac RTF act 1.4, ARNT TACC3 PPI 0.2, Cmpd fluor yeast 103.6, Mdr1 pump inh 0.0, CaCdr2 efflux inh 93.2 and CaCdr1 efflux inh 0.1.
For CN(C(=O)COC(=O)c1cc(-c2ccccc2Cl)nc2ccccc12)C1CCS(=O)(=O)C1 (centres undefined) the results were Cardiac RTF inh 1.7, SUMO Mot1 rescue -1.1, Efflux pump inh 0.6, cardiac RTF act 7.3, UCH37 inh 0.7 and ARNT TACC3 PPI -5.7.
CC(Oc1ccc(Br)cc1)C(=O)Nc1nnc(C2CC2)s1 (centres undefined) was read as Cardiac RTF inh -5.3, SUMO Mot1 rescue 5.7, Efflux pump inh -0.1, cardiac RTF act 2.9, UCH37 inh 3.7, ARNT TACC3 PPI 3.6, Cmpd fluor yeast 99.0, Mdr1 pump inh -0.1, CaCdr2 efflux inh 109.4 and CaCdr1 efflux inh 0.1.
Screening CCCCOc1cccc(C(=O)Nc2ccc(NC(=O)c3cccs3)cc2)c1 returned Cardiac RTF inh -2.5, SUMO Mot1 rescue -0.4, Efflux pump inh 0.7, cardiac RTF act -7.7, UCH37 inh -27.5 and ARNT TACC3 PPI -1.1.
CCOC(=O)C1CCCCN1S(=O)(=O)c1ccc2c(c1)CC(C)N2C(=O)C1CCC1 (centres undefined) was read as Cardiac RTF inh -4.5, SUMO Mot1 rescue -20.2, Efflux pump inh -0.1, cardiac RTF act -0.3, UCH37 inh 5.9, ARNT TACC3 PPI 2.6, Cmpd fluor yeast 103.1, Mdr1 pump inh -0.1, CaCdr2 efflux inh 96.3 and CaCdr1 efflux inh 0.1.
For CNC(=S)N(CCc1cccc(C)c1)Cc1cc2cc(OC)c(OC)cc2[nH]c1=O the results were Cardiac RTF inh -2.9, SUMO Mot1 rescue -13.5, Efflux pump inh 1.7*, cardiac RTF act -7.2, UCH37 inh -53.1, ARNT TACC3 PPI 3.8, Cmpd fluor yeast 106.2, Mdr1 pump inh -0.1, CaCdr2 efflux inh 93.5 and CaCdr1 efflux inh 0.2.
Nc1nnn(CC(=O)NN=Cc2cccc(Cl)c2)n1 was read as UCH37 inh 0.8.
CN(Cc1ccco1)Cc1ccc(O)c2ncccc12 was read as Cardiac RTF inh 1.4, SUMO Mot1 rescue -6.5, Efflux pump inh -0.2, cardiac RTF act -6.8, UCH37 inh 0.5 and ARNT TACC3 PPI 2.0.
`Cc1ccc(Nc2nc(Cl)nc(NC(C)(C)C)n2)cc1` gave Cardiac RTF inh 0.4, SUMO Mot1 rescue 251.9, Efflux pump inh 1.1*, cardiac RTF act -3.5, UCH37 inh 5.4, ARNT TACC3 PPI 0.4, Cmpd fluor yeast 172.2, Mdr1 pump inh 0.7, CaCdr2 efflux inh 99.7 and CaCdr1 efflux inh 0.2.
`Oc1c(Br)cc(Br)cc1/C=N/c1nc2c(s1)CCCC2` gave Cardiac RTF inh -17.8, SUMO Mot1 rescue 30.0, Efflux pump inh 0.4*, cardiac RTF act 4.5, ARNT TACC3 PPI 0.9, Cmpd fluor yeast 77.5, Mdr1 pump inh -0.3, CaCdr2 efflux inh 100.1 and CaCdr1 efflux inh 0.2.
Nc1nc(-c2ccccn2)nc(N)c1Cc1c(F)cccc1Cl was read as Cardiac RTF inh -1.7, SUMO Mot1 rescue 39.1, Efflux pump inh -0.2, cardiac RTF act 1.1 and UCH37 inh -0.3.
For O=C1CCN(Cc2ccc(Cl)cc2)N1 the results were Cardiac RTF inh -5.0, SUMO Mot1 rescue 10.0, Efflux pump inh 2.1*, cardiac RTF act -0.1, UCH37 inh 2.3, ARNT TACC3 PPI -0.4, Cmpd fluor yeast 98.3, Mdr1 pump inh -0.1, CaCdr2 efflux inh 90.1 and CaCdr1 efflux inh 0.0.
`COc1cc(C(C)=NNC(=O)Cc2c(C)[nH][nH]c2=O)ccc1O` gave UCH37 inh -1.3.
`Cc1ccccc1NC(=O)COC(=O)CC1CCCC1` gave Cardiac RTF inh -2.1, cardiac RTF act 3.9, UCH37 inh -0.2 and ARNT TACC3 PPI -3.0.
Screening CC[n+]1c(/C=C/C=C/N(C(C)=O)c2ccccc2)sc2cc(OC)ccc21 returned SUMO Mot1 rescue -8.8, Efflux pump inh 3.5*, UCH37 inh 14.1, Cmpd fluor yeast 346.1*, Mdr1 pump inh 2.1, CaCdr2 efflux inh 122.9 and CaCdr1 efflux inh 1.2.
Screening O=C(Nc1cccc2ccccc12)c1cn(-c2ccccc2)nc1-c1cccs1 returned Cardiac RTF inh -5.6, SUMO Mot1 rescue 95.9, Efflux pump inh 9.0*, cardiac RTF act 3.1, UCH37 inh -4.0, ARNT TACC3 PPI -19.2, Cmpd fluor yeast 104.5, Mdr1 pump inh 0.1, CaCdr2 efflux inh 102.9 and CaCdr1 efflux inh 0.1.
For CC(C)(C)c1nnc(NC(=O)COc2ccc3c(c2)OCO3)s1 the results were Cardiac RTF inh -4.3, SUMO Mot1 rescue 26.4, Efflux pump inh 0.0, cardiac RTF act 7.9, UCH37 inh 4.4, ARNT TACC3 PPI 0.1, Cmpd fluor yeast 112.2, Mdr1 pump inh 0.1, CaCdr2 efflux inh 97.5 and CaCdr1 efflux inh -0.2.

Screening results: PubChem, several laboratories
